# In ChEMBL document CHEMBL1821604, “Anticancer activity and cDNA microarray studies of a (RS)-1,2,3,5-tetrahydro-4,1-benzoxazepine-3-yl]-6-chloro-9H-purine, and an acyclic (RS)-O,N-acetalic 6-chloro-7H-purine” (Eur J Med Chem, 2011):
# Columns and labels:
# Format in all cases: functional
# [1] = test system: MCF7; test: Down regulation of GLIPR1 gene expression in human MCF7 cells at IC50 after 48 hrs by cDNA microarray technique relative to control
# Procedure, shortened: (§1)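 Cells (8 × 10⁶) were cultured in DMEM with 10% heat-inactivated FBS at 37 °C under 5% CO₂. They were exposed for 48 h to compound at its IC₅₀, with DMSO-treated parallel cultures as controls (final DMSO ≤0.1% v/v). Total RNA was isolated by trizol/chloroform phase separation, RNeasy column cleanup and on-column DNase, then quantified by OD260/OD280. Expression was profiled by cDNA microarray relative to control.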
# [2] = test system: MCF7; test: Upregulation of ROS1 gene expression in human MCF7 cells at IC50 after 48 hrs by cDNA microarray technique relative to control
# [3] = test system: MCF7; test: Down regulation of RAC2 gene expression in human MCF7 cells at IC50 after 48 hrs by cDNA microarray technique relative to control
# [4] = test system: HT-29; test: Down regulation of LOC144448 gene expression in human HT-29 cells at IC50 after 48 hrs by cDNA microarray technique relative to control
# [5] = test system: HT-29; test: Down regulation of RAB3D gene expression in human HT-29 cells at IC50 after 48 hrs by cDNA microarray technique relative to control
# [6] = test system: HT-29; test: Upregulation of COL1A1 gene expression in human HT-29 cells at IC50 after 48 hrs by cDNA microarray technique relative to control
# [7] = test system: MCF7; test: Down regulation of MGC42090 gene expression in human MCF7 cells at IC50 after 48 hrs by cDNA microarray technique relative to control
# [8] = test system: MCF7; test: Down regulation of CHST9 gene expression in human MCF7 cells at IC50 after 48 hrs by cDNA microarray technique relative to control
# Procedure, shortened: (§2)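 8 × 10⁶ cells exposed 48 h to compound at its IC50 concentration; total RNA isolated with trizol/chloroform and RNeasy columns including on-column DNase step; RNA quantified by OD 260/280; DMSO-treated cultures as control.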
# [9] = test system: MCF7; test: Down regulation of ZNF336 gene expression in human MCF7 cells at IC50 after 48 hrs by cDNA microarray technique relative to control
# [10] = test system: MCF7; test: Down regulation of PCDH20 gene expression in human MCF7 cells at IC50 after 48 hrs by cDNA microarray technique relative to control
# [11] = test system: MCF7; test: Upregulation of FLJ10945 gene expression in human MCF7 cells at IC50 after 48 hrs by cDNA microarray technique relative to control
# [12] = test system: HT-29; test: Down regulation of KCNJ16 gene expression in human HT-29 cells at IC50 after 48 hrs by cDNA microarray technique relative to control; procedure, shortened: as §1
# [13] = test system: HT-29; test: Down regulation of AK5 gene expression in human HT-29 cells at IC50 after 48 hrs by cDNA microarray technique relative to control; procedure, shortened: as §2
# [14] = test system: MCF7; test: Upregulation of FGD3 gene expression in human MCF7 cells at IC50 after 48 hrs by cDNA microarray technique relative to control
# [15] = test system: MCF7; test: Down regulation of C20orf54 gene expression in human MCF7 cells at IC50 after 48 hrs by cDNA microarray technique relative to control; procedure, shortened: as §2
# [16] = test system: MCF7; test: Upregulation of MGC32020 gene expression in human MCF7 cells at IC50 after 48 hrs by cDNA microarray technique relative to control
# [17] = test system: MCF7; test: Down regulation of DOK5 gene expression in human MCF7 cells at IC50 after 48 hrs by cDNA microarray technique relative to control; procedure, shortened: as §1
# [18] = test system: HT-29; test: Down regulation of BAP1 gene expression in human HT-29 cells at IC50 after 48 hrs by cDNA microarray technique relative to control; procedure, shortened: as §2
# [19] = test system: MCF7; test: Down regulation of THC2441203 gene expression in human MCF7 cells at IC50 after 48 hrs by cDNA microarray technique relative to control
# [20] = test system: HT-29; test: Down regulation of ANXA6 gene expression in human HT-29 cells at IC50 after 48 hrs by cDNA microarray technique relative to control; procedure, shortened: as §2
# [21] = test system: MCF7; test: Upregulation of CITED1 gene expression in human MCF7 cells at IC50 after 48 hrs by cDNA microarray technique relative to control
# [22] = test system: MCF7; test: Upregulation of UNQ739 gene expression in human MCF7 cells at IC50 after 48 hrs by cDNA microarray technique relative to control
# [23] = test system: HT-29; test: Down regulation of ACCN5 gene expression in human HT-29 cells at IC50 after 48 hrs by cDNA microarray technique relative to control; procedure, shortened: as §2
# [24] = test system: HT-29; test: Down regulation of PRKCABP gene expression in human HT-29 cells at IC50 after 48 hrs by cDNA microarray technique relative to control
# [25] = test system: HT-29; test: Upregulation of C1orf24 gene expression in human HT-29 cells at IC50 after 48 hrs by cDNA microarray technique relative to control
# [26] = test system: HT-29; test: Upregulation of KIAA0553 gene expression in human HT-29 cells at IC50 after 48 hrs by cDNA microarray technique relative to control
# [27] = test system: MCF7; test: Upregulation of LRRC48 gene expression in human MCF7 cells at IC50 after 48 hrs by cDNA microarray technique relative to control
# [28] = test system: HT-29; test: Down regulation of SLC22A1 gene expression in human HT-29 cells at IC50 after 48 hrs by cDNA microarray technique relative to control
# [29] = test system: HT-29; test: Down regulation of PRPS1 gene expression in human HT-29 cells at IC50 after 48 hrs by cDNA microarray technique relative to control
# [30] = test system: MCF7; test: Upregulation of OXSR1 gene expression in human MCF7 cells at IC50 after 48 hrs by cDNA microarray technique relative to control
# [31] = test system: HT-29; test: Down regulation of LMNB1 gene expression in human HT-29 cells at IC50 after 48 hrs by cDNA microarray technique relative to control; procedure, shortened: as §1
# [32] = test system: MCF7; test: Upregulation of ST3GAL1 gene expression in human MCF7 cells at IC50 after 48 hrs by cDNA microarray technique relative to control
# [33] = test system: MCF7; test: Down regulation of CCT6B gene expression in human MCF7 cells at IC50 after 48 hrs by cDNA microarray technique relative to control; procedure, shortened: as §2
smiles,measurement,setting,value
COC(CN(c1ccccc1CO)S(=O)(=O)c1ccccc1[N+](=O)[O-])n1cnc2ncnc(Cl)c21 (racemic),fold change (FC),[1],-2.12
same,fold change (FC),[2],2.59
same,fold change (FC),[3],-2.29
same,fold change (FC),[4],-2.45
same,fold change (FC),[5],-2.24
same,fold change (FC),[6],4.97
same,fold change (FC),[7],-2.03
same,fold change (FC),[8],-2.53
same,fold change (FC),[9],-2.45
same,fold change (FC),[10],-2.01
same,fold change (FC),[11],2.07
same,fold change (FC),[12],-2.21
same,fold change (FC),[13],-3.52
same,fold change (FC),[14],2.16
same,fold change (FC),[15],-2.14
same,fold change (FC),[16],2.09
same,fold change (FC),[17],-2.11
O=C(OCC1c2ccccc2-c2ccccc21)N1CC(n2cnc3c(Cl)ncnc32)OCc2ccccc21 (racemic),fold change (FC),[18],-2.13
same,fold change (FC),[19],-3.19
same,fold change (FC),[20],-2.27
same,fold change (FC),[21],2.73
same,fold change (FC),[22],4.07
same,fold change (FC),[23],-2.98
same,fold change (FC),[24],-2.13
same,fold change (FC),[25],2.44
same,fold change (FC),[26],2.07
same,fold change (FC),[27],2.18
same,fold change (FC),[28],-2.27
same,fold change (FC),[29],-2.68
same,fold change (FC),[30],2.21
same,fold change (FC),[31],-3
same,fold change (FC),[32],6.38
same,fold change (FC),[33],-3.22
